Sampled rows, rich in hits. Any-hit rate of the full collection: about 2%.
CHRM1 PAM: human CHRM1 positive allosteric modulation. CHO-K1 hM1, Fluo-8 calcium fluorescence, ACh EC20; 0% = ACh EC20, 100% = maximal ACh. activation, % at 3 µM. 0.088% of 360,000 active. AID 588819; in the data active = activation above about 19%, passing the limit was not always enough
Target sequence (P11229 whole entry, looked up): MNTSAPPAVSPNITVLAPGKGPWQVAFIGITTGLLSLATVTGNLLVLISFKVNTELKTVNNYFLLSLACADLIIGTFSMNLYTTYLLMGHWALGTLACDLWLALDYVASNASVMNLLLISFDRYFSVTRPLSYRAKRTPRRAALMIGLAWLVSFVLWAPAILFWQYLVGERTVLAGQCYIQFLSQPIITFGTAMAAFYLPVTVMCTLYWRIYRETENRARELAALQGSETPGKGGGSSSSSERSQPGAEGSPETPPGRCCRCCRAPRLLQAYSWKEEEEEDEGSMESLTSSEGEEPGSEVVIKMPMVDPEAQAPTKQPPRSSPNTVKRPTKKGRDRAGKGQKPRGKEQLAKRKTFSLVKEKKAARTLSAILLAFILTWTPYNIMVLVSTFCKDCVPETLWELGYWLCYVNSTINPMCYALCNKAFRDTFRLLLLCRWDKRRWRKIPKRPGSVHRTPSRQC
M5 ag: agonists of human muscarinic M5 receptor (CHRM5) | P08912 | CHO-K1 hM5 cells, Fluo-8 calcium fluorescence; 0% DMSO wells, 100% maximal acetylcholine response | activation, % at 3 µM | 0.19% of 360,000 active;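 active = activation above the run's mean over test compounds plus 3 SD, cut at about 23% in these data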;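 note: signal is peak over basal fluorescence ratio across the kinetic read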
M5 PAM: potentiates acetylcholine response at human M5 receptor; CHO-K1 hM5, Fluo-8 calcium, ACh EC20 PAM; 0% = ACh EC20, 100% = ACh EC100; activation, % at 3 µM; 0.3% of 360,000 active; AID 624038;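 active = activation above the run cutoff, the mean activation of all test compounds plus 3 SD, cut at about 18% in these data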
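System: CHO-K1 cell line with stable human muscarinic M5 receptor expression | Also added: EC20 acetylcholine as agonist stimulus | Compound: One concentration, 3 µM final (nominal) | Timing: Fluo-8 loading 80 min at 37 °C plus 30 min room temperature | Measured by: Fluo-8 calcium dye fluorescence, kinetic read | Read-out basis: % activation, ACh-normalized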
CHRM1 antagonist: antagonists of human M1 muscarinic receptor; CHO-K1 hM1, Fluo-8 calcium fluorescence, ACh EC80 antagonist; 1.3% of 360,000 active; inhibition, % at 3 µM; P11229; AID 588852;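 active = percent inhibition above its own plate's cutoff, namely the mean of that plate's compound wells plus 3 SD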;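 note: peak over basal fluorescence ratio during 140 s after agonist addition; 0% = ACh EC80 plus DMSO and 100% = DMSO alone without agonist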
CHRM5 antagonist: CHRM5 antagonism in calcium assay; 0.59% of 360,000 active; CHO-hM5 cells, Fluo-8 calcium fluorescence, ACh EC80; P08912; inhibition, % at 3 µM;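 active = inhibition above a per-plate cutoff, the mean of that plate's test compounds plus 3 SD, cut at about 27% in these data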;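 note: 0% = acetylcholine EC80 with DMSO and 100% = DMSO without agonist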
M1 ag: agonists of human M1 muscarinic receptor. P11229. CHO-K1 hM1, Fluo-8 calcium fluorescence, agonist mode; 0% DMSO, 100% acetylcholine EC100. activation, % at 3 µM. 0.33% of 360,000 active;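 active = activation above the run's mean compound activation plus 3 SD, cut at about 16% in these data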;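 note: peak over basal fluorescence ratio within a 140 s kinetic read after compound addition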
Numbers without * were called inactive; . = no result shown.

SMILES	CHRM1 PAM	M5 ag	M5 PAM	CHRM1 antagonist	CHRM5 antagonist	M1 ag
OC(CCN1CCCC1)(c1ccccc1)C1CCCCC1 (centres undefined)	-26	-2	-19	97*	99*	-8
O=C(O)c1ccc(Oc2ccc([N+](=O)[O-])cc2)c([N+](=O)[O-])c1	6	-6	12	-15	-10	1
Cc1ccc(NC(=O)[C@@H]2O[C@H](CO)[C@@H](O)[C@H]2O)cc1C(F)(F)F	-12	1	-1	21	4	-2
CCCCCC(=O)OCc1ccc(C2=CC(=O)CC(C)(C)C2=O)cc1	5	2	0	-14	-2	-3
CN(CC1CCCN(CCc2ccc(Cl)cc2)C1)C(=O)c1ccc2nc[nH]c2c1 (centres undefined)	-20	-9	-5	48*	6	-7
CCCCN1CC(N2CCN(CCO)CC2)CS1(=O)=O (centres undefined)	17	3	4	-1	3	20*
COc1ccc(-c2nc3cccc(C)n3c2NCC2CCCO2)cc1O (centres undefined)	1	1	-15	6	9	-3
CCOC(=O)Cn1c(COc2ccccc2OC)[n+](C)c2ccccc21	-3	-15	-5	6	6	-9
Cc1c(C(=O)OCCN2CCCCC2)oc2ccccc12	-21	-8	-11	92*	1	-4
O=C(C[n+]1cc(-c2ccc(Cl)cc2)n2c1CCCCC2)c1ccccc1	-8	-14	-8	14	3	-8
O=Nc1c(O)n(Cc2ccccc2)c2ccccc12	18	1	10	-16	5	16*
COc1c(O)cc2c(c1O)C1OC(CO)C(O)C(O)C1OC2=O (centres undefined)	-20	46*	-15	-2	-2	48*
Cn1cc(Cl)c(C(=O)Nc2nccs2)n1	9	-1	1	-7	6	-2
Cc1ccn2c(=O)c(NC(=O)c3cccs3)c(C)nc2c1	29*	5	0	-27	0	3
CCOc1ccc(NC(=O)CCC(=O)NNC(=O)COc2ccc(C)cc2Br)cc1	2	-1	3	-2	-17	-5
Cc1cccc(NC(=S)N(CCN(C)C)Cc2cc3cc(C)ccc3[nH]c2=O)c1	1	20	8	3	0	-5
CC[C@H](C)[C@H]1CNC(=S)N1CC1CCN(CCC23CC4CC(CC(C4)C2)C3)CC1	-31	-3	-19	90*	18	-11
O=C(CCCCl)N1CCc2[nH]c3ccccc3c2C1	-2	6	-12	-17	2	24*
CN(C)CCCN1c2ccc(O)cc2Sc2ccc(Cl)cc21	-31	-1	-20	100*	56*	-4
Cc1ccc(C(C)C)c(OCCCn2ccnc2C)c1	-30	-7	-18	100*	91*	-9
O=C(O)c1cccc2c1/C(=N/O)c1ccccc1-2	29*	4	20*	-21	-12	1
COc1ccc(CC(=O)Nc2cccc(-c3nnc(-c4cccc(C)c4)o3)c2)cc1OC	-15	7	-25	38*	36*	5
CCn1ncc(CN2CCCC(C(=O)Nc3cccc(-c4cc5ccccc5[nH]4)c3)C2)c1C (centres undefined)	-9	-7	-5	25*	0	-2
CCOC(=O)C1CCCN(c2cc(=O)n(-c3ccccc3Cl)c(=O)[nH]2)C1 (centres undefined)	-4	17	-8	-5	-2	29*
COC(=O)c1ccc2cc(C)cc(C)c2n1	5	-2	-1	-3	8	-10
SMILES	CHRM1 PAM	M5 ag	M5 PAM	CHRM1 antagonist	CHRM5 antagonist	M1 ag
CC(=O)NC(c1cccc(F)c1)c1nc(-c2cnc3ccccc3c2)cs1 (centres undefined)	4	-1	-1	-13	3	-4
Cc1ccc(NS(=O)(=O)c2cc(OCC(N)=O)c(C)cc2Cl)cc1C	3	34*	15	3	-5	8
O=C(c1cc([N+](=O)[O-])ccc1N1CCOCC1)N1CCCCC1	5	0	-1	-5	-11	-7
CC1(c2nnnn2-c2ccc3c(c2)OCCO3)CCC(=O)N1Cc1ccc(F)cc1 (centres undefined)	.	1	-8	.	2	.
COc1ccc2c(c1)Cc1cc(NC(=O)c3ccccc3-c3ccccc3C(=O)O)ccc1-2	17	-3	0	-19	14	-1
Cc1ccc(-c2c[n+](CC(=O)N3c4ccccc4Sc4ccccc43)c3n2CCC3)cc1	-25	-8	-21	100*	100*	-7
O=C(c1[nH]c(C(F)(F)F)nc1-c1ccccc1)N1CCN(C(=O)C2CCCO2)CC1 (centres undefined)	3	1	-2	-25	6	-2
CN(C)c1ccc(C=C2SC(=S)N(Cc3ccco3)C2=O)cc1	-16	13	-8	17	19	20*
Cc1cccc2c(=O)c(C(=O)NCCc3ccccc3)c[nH]c12	-13	1	-7	30*	6	-2
Cc1cccc(C)c1NC(=O)C(C1CC1)n1c(-c2ccc(=O)[nH]c2)nc2ccccc21 (centres undefined)	.	1	21*	.	-21	.
O=C(Nc1ccc(Cl)c([N+](=O)[O-])c1)C(Sc1ccccc1)c1ccccc1 (centres undefined)	-12	0	-19	25	30*	-3
COc1ccc(C(=O)n2nc(C)c(Br)c2C)cc1	11	-10	21*	-13	-10	-2
CC(=O)c1sc(NC(=O)C2(F)C(F)(F)C(F)(F)C(F)(F)C(F)(F)C2(F)F)nc1C	-6	8	-11	11	29*	3
Cc1ccc2c(c1)C(=O)C(=O)N2Cc1ccc(F)cc1	13	21	6	-4	14	-1
COC(=O)c1cc2c(ccn2-c2ccc(F)cc2)n1C(C)C	16	-2	34*	-19	-1	-1
O=C(COc1ccc(Cl)cc1Br)NC(=O)NC1CCCC1	-17	-1	-1	31*	-3	-6
CC(C)(C)OC(=O)CNC(=O)c1[nH]cnc1C(=O)NCCCCCNC(=O)OC(C)(C)C	-21	4	-39	30	32*	-1

Screening results: PubChem, The Scripps Research Institute Molecular Screening Center
